Measurements from ChEMBL document CHEMBL3045066, “Synthesis, structure-activity relationships (SAR) and in silico studies of coumarin derivatives with antifungal activity” (2013).
Values after ≈ are worked out from the molar mass of the structure shown.

What was measured:
Type in all cases: functional
Aspergillus flavus [1] = assay: Antifungal activity against Aspergillus flavus LM 26 after 72 hr by broth microdilution method; conditions: LM 26, 72 h
Procedure, shortened: (§1)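 Molds were grown 7 days on SDA at 25–28 °C, and conidia were harvested in sterile 0.85% NaCl. Conidia were counted by hemocytometer and adjusted to about 5 × 10^6 conidia/mL. Microdilution used Sabouraud broth in 96-well plates with compound at 2048 to 8 μg/mL and about 2.5 × 10^5 conidia/mL per well. Plates were incubated at 25–28 °C for 72 h, with readings confirmed at 7 days. Amphotericin B was the reference.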

Aspergillus fumigatus [2] = assay: Antifungal activity against Aspergillus fumigatus ATCC 46913 after 72 hr by broth microdilution method; conditions: ATCC 46913, 72 h; procedure, shortened: as §1
Aspergillus flavus [3] = assay: Antifungal activity against Aspergillus flavus ATCC 16013 after 72 hr by broth microdilution method; conditions: ATCC 16013, 72 h; procedure, shortened: as §1
Aspergillus fumigatus [4] = assay: Antifungal activity against Aspergillus fumigatus IPP 210 after 72 hr by broth microdilution method; conditions: IPP 210, 72 h; procedure, shortened: as §1
Aspergillus fumigatus [5] = assay: Antifungal activity against Aspergillus fumigatus ATCC 40640 after 72 hr by broth microdilution method; conditions: ATCC 40640, 72 h; procedure, shortened: as §1
Aspergillus fumigatus [6] = assay: Antifungal activity against Aspergillus fumigatus ATCC 16913 after 72 hr by broth microdilution method; conditions: for MIC: Aspergillus fumigatus, ATCC 16913, 72 h; procedure, shortened: as §1
Aspergillus flavus [7] = assay: Antifungal activity against Aspergillus flavus LM 247 after 72 hr by broth microdilution method; conditions: LM 247, 72 h; procedure, shortened: as §1
Aspergillus flavus [8] = assay: Antifungal activity against Aspergillus flavus LM 210 after 72 hr by broth microdilution method; conditions: LM 210, 72 h; procedure, shortened: as §1

| MIC (Aspergillus flavus [1]) [µg/mL] | MIC (Aspergillus fumigatus [2]) [µg/mL] | MIC (Aspergillus flavus [3]) [µg/mL] | MIC (Aspergillus fumigatus [4]) [µg/mL] | MIC (Aspergillus fumigatus [5]) [µg/mL] | log(1/MIC) (Aspergillus fumigatus [6]) | MIC (Aspergillus fumigatus [6]) [µg/mL] | MIC (Aspergillus flavus [7]) [µg/mL] | MIC (Aspergillus flavus [8]) [µg/mL] | SMILES |
| --- | --- | --- | --- | --- | --- | --- | --- | --- | --- |
| ≥ 2050 | ≥ 2050 | ≥ 2050 | ≥ 2050 | ≥ 2050 | 1.99 | ≥ 2050 | ≥ 2050 | ≥ 2050 | C=CCOc1ccc2oc(=O)ccc2c1 |
| 64 (≈ 317 µM) | 32 (≈ 158 µM) | 32 (≈ 158 µM) | 64 (≈ 317 µM) | 32 (≈ 158 µM) | 3.8 | 32 (≈ 158 µM) | 1020 (≈ 5060 µM) | 32 (≈ 158 µM) | C=CCOc1cc(=O)oc2ccccc12 |
| ≥ 2050 | ≥ 2050 | ≥ 2050 | ≥ 2050 | ≥ 2050 | 2.05 | ≥ 2050 | ≥ 2050 | ≥ 2050 | CC(C)=CCOc1ccc2oc(=O)ccc2c1 |
| ≥ 2050 | ≥ 2050 | ≥ 2050 | ≥ 2050 | ≥ 2050 | 2.16 | ≥ 2050 | ≥ 2050 | ≥ 2050 | CC(C)=CCC/C(C)=C/COc1ccc2oc(=O)ccc2c1 |
| 256 (≈ 1250 µM) | 256 (≈ 1250 µM) | 256 (≈ 1250 µM) | 256 (≈ 1250 µM) | 256 (≈ 1250 µM) | 2.89 | 256 (≈ 1250 µM) | 256 (≈ 1250 µM) | 256 (≈ 1250 µM) | CC(=O)Oc1ccc2oc(=O)ccc2c1 |
| 16 (≈ 78.4 µM) | 16 (≈ 78.4 µM) | 16 (≈ 78.4 µM) | 16 (≈ 78.4 µM) | 16 (≈ 78.4 µM) | 4.1 | 16 (≈ 78.4 µM) | 16 (≈ 78.4 µM) | 16 (≈ 78.4 µM) | CC(=O)Oc1cc(=O)oc2ccccc12 |
| 512 (≈ 2060 µM) | 512 (≈ 2060 µM) | 512 (≈ 2060 µM) | 512 (≈ 2060 µM) | 512 (≈ 2060 µM) | 2.68 | 512 (≈ 2060 µM) | 512 (≈ 2060 µM) | 512 (≈ 2060 µM) | CCOC(=O)COc1ccc2ccc(=O)oc2c1 |
| 16 (≈ 77.2 µM) | 16 (≈ 77.2 µM) | 16 (≈ 77.2 µM) | 16 (≈ 77.2 µM) | 16 (≈ 77.2 µM) | 4.11 | 16 (≈ 77.2 µM) | 16 (≈ 77.2 µM) | 16 (≈ 77.2 µM) | O=c1ccc2cc([N+](=O)[O-])c(O)cc2o1 |
| 512 (≈ 2030 µM) | 512 (≈ 2030 µM) | 512 (≈ 2030 µM) | 512 (≈ 2030 µM) | 512 (≈ 2030 µM) | 2.69 | 512 (≈ 2030 µM) | 512 (≈ 2030 µM) | 512 (≈ 2030 µM) | O=c1ccc2c([N+](=O)[O-])c(O)c([N+](=O)[O-])cc2o1 |
| 1020 (≈ 4940 µM) | 1020 (≈ 4940 µM) | 1020 (≈ 4940 µM) | 1020 (≈ 4940 µM) | 1020 (≈ 4940 µM) | 2.3 | 1020 (≈ 4940 µM) | 1020 (≈ 4940 µM) | 1020 (≈ 4940 µM) | O=c1oc2ccccc2c(O)c1[N+](=O)[O-] |
| 128 (≈ 789 µM) | 64 (≈ 395 µM) | 128 (≈ 789 µM) | 64 (≈ 395 µM) | 64 (≈ 395 µM) | 3.4 | 64 (≈ 395 µM) | 128 (≈ 789 µM) | 128 (≈ 789 µM) | O=c1oc2ccccc2cc1O [3-HYDROXYCOUMARIN] |
| ≥ 2050 | ≥ 2050 | ≥ 2050 | ≥ 2050 | ≥ 2050 | 1.89 | ≥ 2050 | ≥ 2050 | ≥ 2050 | O=c1ccc2cc(O)ccc2o1 [6-HYDROXYCOUMARIN] |
| 64 (≈ 317 µM) | 64 (≈ 317 µM) | 64 (≈ 317 µM) | 64 (≈ 317 µM) | 64 (≈ 317 µM) | 3.49 | 64 (≈ 317 µM) | 256 (≈ 1270 µM) | 64 (≈ 317 µM) | C=CCOc1ccc2ccc(=O)oc2c1 [7-ALLYLOXYCOUMARIN] |
| 1020 (≈ 4450 µM) | 128 (≈ 556 µM) | 1020 (≈ 4450 µM) | 128 (≈ 556 µM) | 128 (≈ 556 µM) | 3.25 | 128 (≈ 556 µM) | 1020 (≈ 4450 µM) | 1020 (≈ 4450 µM) | CC(C)=CCOc1ccc2ccc(=O)oc2c1 [7-PRENYLOXYCOUMARIN] |
| 512 (≈ 554 µM) | 2 (≈ 2.16 µM) | 2 (≈ 2.16 µM) | 2 (≈ 2.16 µM) | 2 (≈ 2.16 µM) |  | 2 (≈ 2.16 µM) | 8 (≈ 8.66 µM) | 2 (≈ 2.16 µM) | C[C@@H]1[C@H](O)[C@@H](C)/C=C/C=C/C=C/C=C/C=C/C=C/C=C/[C@H](O[C@@H]2O[C@H](C)[C@@H](O)[C@H](N)[C@@H]2O)C[C@@H]2O[C@](O)(C[C@@H](O)C[C@@H](O)[C@H](O)CC[C@@H](O)C[C@@H](O)CC(=O)O[C@H]1C)C[C@H](O)[C@H]2C(=O)O [AMPHOTERICIN B] |
| ≥ 2050 | ≥ 2050 | ≥ 2050 | ≥ 2050 | ≥ 2050 | 2.16 | ≥ 2050 | ≥ 2050 | ≥ 2050 | CC(C)=CCC/C(C)=C/COc1ccc2ccc(=O)oc2c1 [AURAPTENE] |
| 1020 (≈ 5390 µM) | 1020 (≈ 5390 µM) | 1020 (≈ 5390 µM) | 1020 (≈ 5390 µM) | 1020 (≈ 5390 µM) | 2.26 | 1020 (≈ 5390 µM) | ≥ 2050 | 1020 (≈ 5390 µM) | O=C(O)c1cc2ccccc2oc1=O [COUMARIN-3-CARBOXYLIC ACID] |
| 1020 (≈ 7010 µM) | 1020 (≈ 7010 µM) | 1020 (≈ 7010 µM) | 1020 (≈ 7010 µM) | 1020 (≈ 7010 µM) | 2.15 | 1020 (≈ 7010 µM) | 1020 (≈ 7010 µM) | 1020 (≈ 7010 µM) | O=c1ccc2ccccc2o1 [COUMARIN] |
| ≥ 2050 | ≥ 2050 | ≥ 2050 | ≥ 2050 | ≥ 2050 | 2.21 | ≥ 2050 | ≥ 2050 | ≥ 2050 | O=c1oc2ccccc2c(O)c1Cc1c(O)c2ccccc2oc1=O [DICUMAROL] |
| ≥ 2050 | ≥ 2050 | ≥ 2050 | ≥ 2050 | ≥ 2050 | 1.93 | ≥ 2050 | ≥ 2050 | ≥ 2050 | O=c1ccc2cc(O)c(O)cc2o1 [ESCULETIN] |
| ≥ 2050 | ≥ 2050 | ≥ 2050 | ≥ 2050 | ≥ 2050 | 2 | ≥ 2050 | ≥ 2050 | ≥ 2050 | COc1cc2ccc(=O)oc2c(O)c1O [FRAXETIN] |
| ≥ 2050 | ≥ 2050 | ≥ 2050 | ≥ 2050 | ≥ 2050 | 1.97 | ≥ 2050 | ≥ 2050 | ≥ 2050 | COc1cc2ccc(=O)oc2cc1O [SCOPOLETIN] |
| ≥ 2050 | ≥ 2050 | ≥ 2050 | ≥ 2050 | ≥ 2050 | 1.89 | ≥ 2050 | ≥ 2050 | ≥ 2050 | O=c1ccc2ccc(O)cc2o1 [UMBELLIFERONE] |

| SMILES | MIC (Aspergillus flavus [1]) [µg/mL] | MIC (Aspergillus fumigatus [2]) [µg/mL] | MIC (Aspergillus flavus [3]) [µg/mL] | MIC (Aspergillus fumigatus [4]) [µg/mL] | MIC (Aspergillus fumigatus [5]) [µg/mL] | log(1/MIC) (Aspergillus fumigatus [6]) | MIC (Aspergillus fumigatus [6]) [µg/mL] | MIC (Aspergillus flavus [7]) [µg/mL] | MIC (Aspergillus flavus [8]) [µg/mL] |
| --- | --- | --- | --- | --- | --- | --- | --- | --- | --- |
| O=c1cc(O)c2ccccc2o1 [4-HYDROXYCOUMARINS] | ≥ 2050 | ≥ 2050 | ≥ 2050 | ≥ 2050 | ≥ 2050 | 1.89 | ≥ 2050 | ≥ 2050 | ≥ 2050 |
| CC(=O)Oc1ccc2ccc(=O)oc2c1 [7-ACETOXYCOUMARIN] | 64 (≈ 313 µM) | 64 (≈ 313 µM) | 64 (≈ 313 µM) | 64 (≈ 313 µM) | 64 (≈ 313 µM) | 3.5 | 64 (≈ 313 µM) | 128 (≈ 627 µM) | 64 (≈ 313 µM) |
